Reference: ChEMBL document CHEMBL1629654, “Breakthrough Aspergillus fumigatus and Candida albicans double infection during caspofungin treatment: laboratory characteristics and implication for susceptibility testing” (2009)
In brackets after ≈: the same amount, converted by molar mass. Activity calls are given as the source filed them. The calls are words filed in the database; no cut-off is given here.

What was measured:
Candida albicans [1] = assay: Antimicrobial activity against Candida albicans isolate R at 1 ug/ml grown on RPMI 1640 medium after 48 hrs by disk diffusion method; format: functional
Summary of the method: (§1)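 Disk diffusion on 90-mm RPMI 1640 with 2% glucose agar or on Mueller-Hinton agar. Plates were swabbed in three directions with a yeast suspension of 1–5 × 10^6 cells/ml. Paper disks (6 mm) held 1, 5 or 25 µg drug. Zone diameters were read at 24 and 48 h; values are means of two experiments.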

Nakaseomyces glabratus [2] = assay: Antimicrobial activity against Candida glabrata after 24 hrs by M27-A3 method; format: functional
Pichia kudriavzevii [3] = assay: Antimicrobial activity against Candida krusei after 48 hrs
Candida albicans [4] = assay: Antimicrobial activity against Candida albicans isolate C after 48 hrs by microdilution method; format: functional
Summary of the method: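 Broth microdilution in microtiter plates, read spectrophotometrically at 490 nm. MIC taken as the lowest drug dilution giving 50% growth inhibition. C. krusei […] run as control in each run. Read at 24 h and 48 h; trailing growth noted at 48 h.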

Candida tropicalis = assay: Antimicrobial activity against Candida tropicalis after 48 hrs
Candida albicans [5] = assay: Antimicrobial activity against Candida albicans isolate C at 2 ug/ml after 48 hrs by agar dilution method; format: functional, organism-based
Summary of the method: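 Agar dilution on Sabouraud agar with caspofungin at 0, 0.5, 1 and 2 per ml. Isolates were subcultured 2 days on CHROMagar. Suspensions of 1×10^6 to 5×10^6 CFU/ml in sterile water were diluted 1,500-fold, and approximately 3 to 15 cells were spread per agar surface. Growth or no growth was scored, with repeated testing.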

Candida albicans [6] = assay: Antimicrobial activity against Candida albicans isolate S at 5 ug/ml grown on RPMI 1640 medium after 48 hrs by disk diffusion method; format: functional; summary of the method: as §1
Candida albicans [7] = assay: Antimicrobial activity against Candida albicans isolate R at 1 ug/ml grown on Muller-Hinton agar medium after 48 hrs by disk diffusion method; format: functional; summary of the method: as §1
Nakaseomyces glabratus [8] = assay: Antimicrobial activity against Candida glabrata after 48 hrs by Etest; format: functional
Pichia kudriavzevii [9] = assay: Antimicrobial activity against Candida krusei after 48 hrs by Etest; format: functional
Kluyveromyces marxianus = assay: Antimicrobial activity against Candida kefyr after 24 hrs by M27-A3 method; format: functional
Candida albicans [10] = assay: Antimicrobial activity against Candida albicans after 24 hrs by M27-A3 method; format: functional
Candida albicans [11] = assay: Antimicrobial activity against Candida albicans isolate S at 5 ug/ml grown on Muller-Hinton agar medium after 24 hrs by disk diffusion method; format: functional; summary of the method: as §1
[12] = system: Meyerozyma guilliermondii; assay: Antimicrobial activity against Candida guilliermondii after 24 hrs by M27-A3 method; format: functional

With CC[C@H](C)C[C@H](C)CCCCCCCCC(=O)N[C@H]1C[C@@H](O)[C@@H](NCCN)NC(=O)[C@@H]2[C@@H](O)CCN2C(=O)[C@H]([C@H](O)CCN)NC(=O)[C@H]([C@H](O)[C@@H](O)c2ccc(O)cc2)NC(=O)[C@@H]2C[C@@H](O)CN2C(=O)[C@H]([C@@H](C)O)NC1=O [CASPOFUNGIN] the “inhibition zone (IZ)” value (Candida albicans [1]) was 6.2 mm, the MIC90 (Nakaseomyces glabratus [2]) was 0.06 µg/mL (≈ 0.0549 µM) and the MIC90 (Pichia kudriavzevii [3]) was 1 µg/mL (≈ 0.915 µM). The MIC (Candida albicans [4]) was no more than 0.06 µg/mL, the MIC90 (Candida tropicalis) was 0.5 µg/mL (≈ 0.457 µM) and the “growth inhibition (GI)” value (Candida albicans [5]) was “Active”. For the same compound, the “inhibition zone (IZ)” value (Candida albicans [6]) was 21 mm, the “inhibition zone (IZ)” value (Candida albicans [7]) was 6.1 mm and the MIC90 (Nakaseomyces glabratus [8]) was 0.25 µg/mL (≈ 0.229 µM). It also gave an MIC90 (Pichia kudriavzevii [9]) of 1 µg/mL (≈ 0.915 µM), an MIC90 (Kluyveromyces marxianus) of 0.015 µg/mL (≈ 0.0137 µM) and an MIC90 (Candida albicans [10]) of 0.06 µg/mL (≈ 0.0549 µM). The “inhibition zone (IZ)” value (Candida albicans [11]) was 19.2 mm and the MIC90 [12] was 1 µg/mL (≈ 0.915 µM).
